Source: the EternaBench riboswitch data

Test system: MS2 coat protein
Assay: apparent Kd, MS2 coat protein; higher = weaker binding; RNA-MaP array; FMN 200 µM where present
Procedure, shortened: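 In 100 mM Tris-HCl pH 7.5, 80 mM KCl, 4 mM MgCl2, BSA, DTT, yeast tRNA and Tween-20, SNAP-549-labelled MS2 coat protein was titrated from 0.7 or 1.5 nM, doubling to 3 µM, over designs transcribed by stalled E. coli RNA polymerase on Illumina sequencing-chip clusters. This was done first without ligand, then with ligand held constant. After green signal was normalised to red-channel RNA signal and control-cluster median Fmax, the apparent Kd was taken as the median of filtered per-cluster binding-curve fits.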

[1] = designed as: OFF switch for flavin mononucleotide, no ligand
[2] = ligand present: flavin mononucleotide, designed as: OFF switch for flavin mononucleotide
[3] = designed as: ON switch for flavin mononucleotide, no ligand
[4] = ligand present: flavin mononucleotide, designed as: ON switch for flavin mononucleotide

Row | Sequence | apparent Kd [1] [nM] | apparent Kd [2] [nM] | apparent Kd [3] [nM] | apparent Kd [4] [nM]
1 | UGUUGAUAGCAGAAGGACAUGAGGAUCACCCAUGUAUGGAUACAAAUUUAUGUAGGAUAUGCUAUUAACUAAGAGUGAGCGUUC | 9.46 | 42.5 |  | 
2 | UGUUGUAUUACAGGAUAUCUAGUAUUUUAAUUUAGAGAAGGGUAUUCACAUGAGGAUCACCCAUGUAUAUACGAGGAAGUUGUG |  |  | 51.3 | 61.6
3 | UGUUGUAUUACAGGAUAUCUAUUAGCUUUAUUUAGAGAAGGGUAUUCACAUGAGGAUCACCCAUGUAUAUACGAGGAAGUUGUG |  |  | 46.1 | 50.1
4 | UGUUGUAUUACAGGAUAUCUAUUGUUUUUUUUUAGAGAAGGGUAUUCACAUGAGGAUCACCCAUGUAUAUACGAGGAAGUUGUG |  |  | 60.7 | 71.3
5 | UGUUGUUCAGGAUAUGAUGUAUAAUACAUGAGGAUCACCCAUGUAGGUCCUGAUUUGGCGUCAGAAGGGAAUGUUG | 27.7 | 31 |  | 
6 | UGUUUGUGACAGAAGGGCAUUUACAUGAGGAUCACCCAUGUUCAUCAUUGCAGGAUAUGUAUUUCAUGAGGAUCACCUAUGCUC |  |  | 201 | 71.1
7 | UUAAAUCAUGUAGGAUAUGCAUGGCCAAGCUAGGCAGAAGGACAUGAGGAUCACCCAUGUUAUAGCUACCAAGUAAGGUGGCAA | 32.9 | 279 |  | 
8 | UUAAAUCAUGUAGGAUAUGCAUGGCGAAGCUACGCAGAAGGACAUGAGGAUCACCCAUGUUAUAGCGACCCAGUUCGGUUGCAA | 94.3 | 230 |  | 
9 | UUAAAUCAUGUAGGAUAUGCGUGGCGAAGCUAUGCAGAAGGACAUGAGGAUCACCCAUGUUCUGCGGUCUGCGUACAGAUCGCU | 18.3 | 155 |  | 
10 | UUAACAUGCUUAGGAUAUCGGAUUUUUUUUUUUCGAGAAGGAAGAUUCUUUUUUUUUUACAUGAGGAUCACCCAUGUUUAUUUU | 10.2 | 5.78 |  | 
11 | UUAAGUCAUGUAGGAUAUCCGAUGCGAAGCGUUGGAGAAGGACAUGAGGAUCACCCAUGUUCUAGCGUCUGAGUACAGAUGCAA | 27 | 76 |  | 
12 | UUAAUGAAGUAAGGAUAUACAUGAGGAUUUCUCGUAGAAGGUACUAUACAUGAGGAUCACCCAUGUGCCGGUCAGAAGACUGGA |  |  | 433 | 274
13 | UUAAUGUGAGGAUAUCAGGUGUGCUAGCGUACUGGUACAUCUGAGAAGGCACAUGAGGAUCACCCAUGUUCCAG | 32.8 | 100 |  | 
14 | UUAAUGUGAGGAUAUGGUAAAGAUAAGAUGAUGAAAGAACUCCAGAAGGCACAUGAGGAUCACCCAUGUAGAUG | 39.5 | 86.6 |  | 
15 | UUACAGCACGGGUAGGAUAUGUAGGGUGGUACAUGAGGAUCACCCAUGUAUCCACCCUUCGAACGGCAGAAGGGCCUGUCACUGC |  |  | 16.7 | 17
16 | UUACAUACAAAGGUACAUGAGGAUCACCCAUGUUUGUUGGGAAGAAGGGUAACAGUACUACACAUAUAGGAUAUUUCACAAAUA |  |  | 52.4 | 40
17 | UUACAUACAAAGUUACAUGAGGAUCACCCAUGUUUAUUGGGAAGAAGGGUAACAGUAUUACAUAUAUAGGAUAUUUCACAAAUG |  |  | 409 | 251
18 | UUACGUCCCGUUUACAUGAGGAUCACCCAUGUCGAAAGAGCGGAGGAUAUGCUACCUAGUUGGUAGCAGAAGGCUGCAACGUCG |  |  | 35.2 | 46.5
19 | UUACUAUAACAGAAGGCUAGAUAAUAUAUAAAUGGAGGAUAUGUUACAUGAGGAUCACCCAUGUUUCACCCACAUGAGGAUCAC | 16.4 | 52.2 |  | 
20 | UUACUAUUACAGAAGGUUAAAUAAUAUAUAAAUGAAGGAUAUGUAACAUGAGGAUCACCCAUGUUUCACCCACAUGAGGAUCAU | 9.63 | 9.57 |  | 
21 | UUACUCAUGUAAGGAUAUGCAGCCGUUUCGGCUGCAGAAGGUACUAUAAUACAUGAGGAUCACCCAUGUCUUUUUAAUUUAGAU |  |  | 195 | 77
22 | UUACUCAUGUAAGGAUAUGUAGCCGAAACGGCUGCAGAAGGUACUAAAAUACAUGAGGAUCACCCAUGUCUUUUUAAUUUAGAC |  |  | 216 | 50.9
